# CTSL1 counter: Fasciola hepatica cathepsin L1 inhibitors, primary screen, counter-screen for PFM18AAP inhibitor project, biochemical, QFRET, fluorogenic peptide substrate | inhibition, % at 5.96 µM | 300,000 compounds, 0.49% hits | recombinant F. hepatica cathepsin L1, Z-Leu-Arg-MCA fluorescence;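 active = inhibition above the mean of all tested compounds plus 3 SD, set per screening campaign, cut at about 17% in these data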;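 note: 0% = plate median of test compound wells and 100% = 1 µM Z-Phe-Ala-diazomethylketone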
# UPR CHOP act: activators of apoptotic CHOP UPR arm, primary screen, cell-based, CHO-CHOP luciferase reporter, luminescence, uHTS; activation, % at 10 µM; UPR activation; percent of tunicamycin response over DMSO baseline; 330,000 compounds, 0.34% hits; AID 449763, 2010;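 active = at 10 µM dose, activation of 40% or more, normalized to positive control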;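 note: 100% = tunicamycin at 10 µg/mL and 0% = DMSO alone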
#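 Assay system: CHO-CHOP cells, stable luciferase reporter of PERK-eIF2a-CHOP signalling / Buffer or medium: F12 plus 10% serum / Compound dosing: one dose, 10 µM in 0.5% DMSO / Times: 6 h compound treatment, 37 °C / Technique: luciferase luminescence / Read-out: % reporter activation, DMSO baseline versus tunicamycin full activation / Benchmarks: tunicamycin and DMSO controls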
# UPR XBP1 act: activators of adaptive XBP1 UPR arm, primary screen, cell-based, CHO-XBP1 luciferase reporter, luminescence, uHTS. IRE1-XBP1 UPR activation; percent of tunicamycin response, DMSO as zero. 330,000 compounds, 0.33% hits. activation, % at 20 µM. AID 463104, 2010;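 active = versus positive control, 20 µM dose yields 30% or more activation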;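 note: 100% = tunicamycin at 10 µg/mL and 0% = DMSO only wells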
#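 Test system: CHO-XBP1 luciferase reporter cells | Buffer or medium: Serum-containing F12 medium, 10% FBS | Schedule: 6 h compound exposure at 37 °C, 5% CO2 | Detection: Steady-Glo luciferase glow luminescence, 10 min after reagent addition | Read-out basis: Activation, % of tunicamycin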
# UCH37 DUB inh: inhibitors of human UCH37 deubiquitinase, primary screen, biochemical, Ub-AMC cleavage, fluorescence. Ubiquitin carboxyl-terminal hydrolase isozyme L5 (Homo sapiens), Q9Y5K5. purified proteasome/UCH37. inhibition, % (concentration not given with the values). 330,000 compounds, 0.33% hits. AID 588478, 2011;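 active = mean inhibition over replicate wells above about 20%, limit read from the data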;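 note: 0% = compound-free wells with enzyme and 100% = wells lacking proteasome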
# Target sequence (Q9Y5K5 whole entry, looked up): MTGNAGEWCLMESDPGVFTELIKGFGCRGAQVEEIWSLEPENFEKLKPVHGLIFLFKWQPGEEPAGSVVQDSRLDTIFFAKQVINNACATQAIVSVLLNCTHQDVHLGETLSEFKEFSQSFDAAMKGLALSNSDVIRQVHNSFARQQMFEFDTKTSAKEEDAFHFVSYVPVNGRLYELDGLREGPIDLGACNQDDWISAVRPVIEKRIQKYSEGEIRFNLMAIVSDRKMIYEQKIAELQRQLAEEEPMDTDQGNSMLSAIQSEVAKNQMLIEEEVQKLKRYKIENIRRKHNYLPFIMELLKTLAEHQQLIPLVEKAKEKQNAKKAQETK
#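 Reagent: Ub-AMC substrate; assay system: Proteasome-associated human UCH37 deubiquitinase; controls: no-proteasome and no-compound wells; read-out: % inhibition of Ub-AMC cleavage fluorescence; timing: 30 min preincubation with enzyme, 25 min cleavage at room temperature; signal: AMC fluorescence from Ub-AMC cleavage, excitation 355 nm, emission 460 nm; buffer or medium: Tris-HCl pH 7.4 plus ovalbumin, ATP-MgCl2, DTT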
# CHOP inh: inhibitors of CHOP promoter induction, primary screen, cell-based, unfolded protein response, luciferase reporter. CHO-K1 CHOP-promoter luciferase, tunicamycin-induced, 15-18 h. inhibition, % at 10 µM. 220,000 compounds, 3.8% hits;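 active = compounds that reduced the stress-induced luciferase reporter signal by more than about 70% of percent inhibition, limit read from the data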;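 note: 0% = tunicamycin plus vehicle and 100% = wells without tunicamycin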
# * marks the source's active call; other numbers are inactive results; . = not tested or not shown. This is one part of a sample in which hits are shown more often than they occur.
SMILES,CTSL1 counter,UPR CHOP act,UPR XBP1 act,UCH37 DUB inh,CHOP inh
CC(=NNC(=S)NCc1ccccc1)c1ccc(Cl)s1,.,.,.,5,.
COc1c(Br)cc(Br)cc1C=Nn1c(C)nnc1C,.,.,.,4,.
O=C(/C=C/c1ccccc1)NC(NC(=S)Nc1ccc(C(=O)O)cc1)C(Cl)(Cl)Cl (stereo not drawn),-1,3,0,3,43
CSc1nnc(Cc2sc(-c3ccccc3)nc2-c2ccccc2)o1,3,3,0,5,83*
CCOc1cc2c(C#N)c(N3CCCC3)nc(N)c2c(N)n1,-2,1,3,-9,.
O=C1/C(=C/c2ccc([N+](=O)[O-])cc2)C=C(c2ccccc2)N1c1ccc(O)cc1,2,16,13,1,81*
C/C(C=NNC(=O)c1ccncc1)=C\c1ccc(C(C)C)cc1,.,.,.,-141,.
NC(=S)n1[nH]c(-c2ccc([N+](=O)[O-])cc2)c(N=Nc2cccc(Cl)c2)c1=O,.,0,-4,5,83*
CC1=C(C(=O)OC(C)C)C(c2cncc(-c3ccc(F)cc3)c2)C(C#N)=C(N)O1 (stereo not drawn),19*,0,-6,2,25
Cc1ccccc1-c1coc2cc(O)ccc2c1=O,23*,0,5,-189,5
Cn1c2ccccc2c(=O)c2c(=O)n(-c3ccccc3)c(C3CCCCC3)nc21,0,3,-1,4,35
C=CCn1c(C)nnc1SCC(=O)Nc1oc(C)c2c(C)n[nH]c(=O)c12,18*,1,0,2,.
Cc1ccccc1OCC(=O)NN=Cc1cn(Cc2ccccc2)c2ccccc12,.,.,.,-2,.
COC(=O)c1ccc2nc(NC(=O)CSCC(=O)OCC(=O)c3ccccc3)sc2c1,-15,0,0,-1,10
CCN(CC)S(=O)(=O)c1ccc(C(=O)NCC(=O)NN=Cc2ccccc2OC)cc1,.,.,.,1,.
CSc1c(C#N)c(N)c(C#N)c2c1COC(C)(C)C2,17*,-2,3,-108,-8
COc1ccccc1/C=C/C=Nn1c(-c2ccccc2)n[nH]c1=S,.,.,.,4,.
O=C(CS(=O)c1ccc(C(F)(F)F)cc1[N+](=O)[O-])Oc1ccccc1 (stereo not drawn),6,16,0,8,88*
CC1=CC(=O)C(C(C)C)=CC1=NC(=O)c1ccc(C)cc1,-1,7,-3,2,107*
C=CCn1cc(/C=C/c2cc[n+](C)cc2)c2ccccc21,2,1,-4,22*,.
O=C(O)CN1C(=O)/C(=C\c2cc(Br)ccc2OCc2ccc([N+](=O)[O-])cc2)SC1=S,9,2,-4,20*,.
O=C(COc1ccccc1-c1ccccc1)N/N=C/c1ccncc1,0,-2,-4,.,35
CCOC(=O)/C(C#N)=C1/C=CNC(=O)N1,7,1,0,9,9
CN(C)c1ccc(/C=N/NC(=O)c2ccc3nc[nH]c3c2)cc1,21*,1,0,.,-11
C(=N\Nc1nc2ccccc2[nH]1)/c1ccccn1,.,.,.,.,85*
SMILES,CTSL1 counter,UPR CHOP act,UPR XBP1 act,UCH37 DUB inh,CHOP inh
Cc1c(C(=O)NN)[nH]c2ccc([N+](=O)[O-])cc12,2,0,-2,2,0
CCc1ccc(CNC(=O)c2cc3c(C)nc4ccccc4c3o2)cc1,3,5,4,5,80*
COCCn1c(SCC(=O)c2ccc3c(c2)OCCO3)nnc1C(C)C,18*,-1,-2,3,-28
CC(C)OCCCN1C(=O)c2[nH]nc(-c3ccccc3O)c2C1c1cccc(Cl)c1 (stereo not drawn),6,-1,1,2,95*
COc1ccc(OC)c(C(=O)NN=Cc2ccccn2)c1,.,.,.,5,.
O=[N+]([O-])c1ccc(NN=C2CC3CC=CC23)c([N+](=O)[O-])c1 (stereo not drawn),.,.,.,5,.
